Assay outcomes as filed in PubChem BioAssay.
MLL AF4-AF9 inh – inhibitors of human MLL-AF4/AF9 interaction; AID 651704; hit rate 0.47% among 350,000; AlphaScreen, biotin-AF4 peptide binding to FLAG-AF9; inhibition, % at 10 µM; P42568;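 active means every replicate reaching a set inhibition limit, whatever the replicate mean, cut at about 25% in these data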;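 further: 0% = plate neutral control median and 100% = total signal loss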
FN deposit inh – fibronectin deposition inhibition; inhibition, % at 12.6 µM; hit rate 0.086% among 350,000; AH1F fibroblasts, Alexa488-fibronectin deposition fluorescence, overnight;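 active means mean inhibition across replicates of 30% or more, regardless of how many single replicates reach that level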;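 further: positive control wells lacked labelled fibronectin entirely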
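Assay system: AH1F fibroblasts assembling fluorescent fibronectin matrix; Amount: 10000 AH1F cells per well; Buffer or medium: DMEM, 2% serum; Probe or stimulus: Alexa488-fibronectin, 24 nM final in well; Doses: single compound dose, delivered by pin transfer; Incubation: 1 h adhesion, overnight exposure; Measured by: fluorescence 485/525 nm; Read-out: fibronectin deposition inhibition.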
ERp5 block – ERp5 (human) disulfide isomerase inhibition | Q15084 | ERp5 insulin aggregation, absorbance 650 nm, 90 min | inhibition, % at 9.99 µM | hit rate 0.05% among 350,000;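 active means mean replicate inhibition above about 25%, with every replicate also reaching it, limit read from the data, passing the limit was not always enough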
PDI turbidity – PDI (human) enzyme inhibition | PDI insulin aggregation turbidity, A650, 90 min | inhibition, % at 10 µM | hit rate 0.052% among 350,000 | AID 588391;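 active means mean inhibition across replicates of 30% or more, whatever share of single replicates reach that level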
SIRT5 block – inhibitors of human sirtuin-5 desuccinylase. Q9NXA8. Purified SirT5, succinyl-peptide AMC, trypsin-coupled fluorescence. inhibition, % at 15 µM. hit rate 1.1% among 330,000; in the data active means inhibition above about 15%
Target sequence (Q9NXA8 whole entry, looked up): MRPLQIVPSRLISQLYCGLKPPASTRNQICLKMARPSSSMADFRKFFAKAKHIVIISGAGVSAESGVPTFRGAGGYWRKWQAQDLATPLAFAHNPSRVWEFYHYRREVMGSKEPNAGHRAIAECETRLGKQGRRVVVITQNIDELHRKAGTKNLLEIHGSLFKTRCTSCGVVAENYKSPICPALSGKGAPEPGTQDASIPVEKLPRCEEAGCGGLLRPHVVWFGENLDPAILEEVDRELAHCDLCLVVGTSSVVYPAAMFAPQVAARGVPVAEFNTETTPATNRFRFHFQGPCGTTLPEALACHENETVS
Active calls of the source: *; . = no result given; ! = a repeat was not active. Only some compounds are listed: those with a hit (about 1.3% of all), similar ones and a draw of the others.

SMILES	MLL AF4-AF9 inh	FN deposit inh	ERp5 block	PDI turbidity	SIRT5 block
CCc1noc(C)c1C(=O)OCC(=O)NCc1ccccc1	-2.4	3.2	-8.2	-14.1	-19.2
CN1C(=O)c2cc(NS(C)(=O)=O)ccc2OC[C@@H]2O[C@@H](CC(=O)NCc3ccc(-c4ccccc4)cc3)CC[C@@H]21	-13.9	.	-5.1	.	15.3*
Cc1ccc(C(=O)COC(=O)c2ccc3c(c2)C(=O)N(c2cccc4ncccc24)C3=O)cc1	0.5	.	4.4	10.5	18.4*
Cc1ccc(S(=O)(=O)N(C)C[C@@H]2OCc3ccccc3-c3c(n(C)c4ccccc34)C(=O)N([C@H](C)CO)C[C@@H]2C)cc1	4.2	-3.9	-2.4	1.1	18.4*!
C[C@H](CO)N1C[C@H](C)[C@H](CN(C)Cc2ccc(-c3ccccc3)cc2)Oc2cc(C#C[C@@H](C)O)ccc2S1(=O)=O	2.5	.	8.8	.	25.0*
Cc1ccc(-n2nnnc2CNC(=O)c2ccc(Br)o2)cc1C	0.2	23.1	.	-3.0	6.3
C[C@H](CO)N1C[C@H](C)[C@H](CN(C)Cc2ccc(C(=O)O)cc2)Oc2ccc(NS(=O)(=O)c3ccc(Cl)cc3)cc2CC1=O	-4.3	.	0.5	.	-2.8
CN(C)c1cc(N/N=C\c2ccccc2)nc(N(C)C)n1	26.3*	7.6	-0.6	0.2	-3.1
C[C@H](CO)N1C[C@H](C)[C@@H](CN(C)S(=O)(=O)c2ccc(Cl)cc2)OCc2ccccc2-c2ccccc2C1=O	6.0	0.1	2.8	.	.
COCCN1C=C2C(=O)C(C)(OC(=O)CCC(=O)OC)C(=O)C(Br)=C2C=C1c1ccc(OC)cc1 (stereo unspecified)	.	.	.	4.4	.
Cc1ccccc1Cn1c(=O)n(CCCC(=O)NCc2ccco2)c(=O)c2sccc21	.	7.9	.	0.8	.
COc1ccc(S(=O)(=O)N(C)C[C@@H]2OCCCC[C@H](C)Oc3ccc(NC(=O)Nc4ccc(F)cc4)cc3C(=O)N([C@H](C)CO)C[C@H]2C)cc1	2.3	8.4	-1.8	.	16.8*
CN(C=O)c1ccc(CSc2ccccc2)cc1	-1.8	-1.7	-9.8	9.8	36.4*
OCCCNCc1ccc(N(c2ccccc2)c2ccccc2)cc1	13.5	5.6	0.4	14.8	-4.7
CC[C@H](C)[C@H](NC(N)=O)C(=O)Nc1ccc(C)cc1	3.8	-3.0	5.5	-3.3	-2.5
COc1ccccc1N=Nc1ccc(O)c2ncccc12	72.4*	10.6	5.8	-10.6	2.7
O=C(c1ccccc1)c1ccc(OCC(O)CNCc2ccc(Cl)cc2)cc1 (stereo unspecified)	1.1	6.7	0.4	-2.1	3.3
COc1ccc2c3c(n(C)c2c1)[C@H](CO)N(C(=O)Cc1ccccn1)CC31CN(CC2CCCCC2)C1	26.4*	-8.1	-3.9	.	.
COc1ccc(S(=O)(=O)Nc2ccc3c(c2)C(=O)N([C@H](C)CO)C[C@H](C)[C@@H](CN(C)S(=O)(=O)c2ccc(Cl)cc2)OCCCC[C@H](C)O3)cc1	-0.1	0.1	2.9	.	0.1
O=S(=O)(/C=C/C=C/S(=O)(=O)c1ccccc1)c1ccccc1	-6.4	33.6*	2.1	-0.1	-6.1
COc1ccc([N+](=O)[O-])cc1NS(=O)(=O)c1ccc(C(=O)N2CCCC2)cc1	-0.1	34.3*	8.8	5.0	1.1
CN(C)CCCN(C(=O)CCc1ccccc1)c1nc2ccc(Br)cc2s1	26.2*	15.1	1.5	8.6	3.8
CCCC(=O)Nc1ccc(NC(=O)c2ccccc2Cl)nc1	.	6.1	.	1.0	.
C[C@@H]1CN([C@@H](C)CO)C(=O)c2cc(NC(=O)C3CC3)ccc2O[C@@H]1CN(C)S(=O)(=O)c1cn(C)cn1	-6.8	.	-0.3	.	25.0*
O=C(c1ccco1)N1CCN=C1SCc1cccnc1	.	.	.	-11.8	.
SMILES	MLL AF4-AF9 inh	FN deposit inh	ERp5 block	PDI turbidity	SIRT5 block
COc1ccc(S(=O)(=O)N(C)C[C@@H]2OCCCC[C@H](C)Oc3ccc(NS(=O)(=O)c4ccc(Cl)cc4)cc3C(=O)N([C@@H](C)CO)C[C@H]2C)cc1	-1.0	6.3	0.7	.	20.8*
COC(=O)c1c(NC(=O)CSc2n[nH]c(N)n2)sc(C)c1C	.	-2.5	.	0.5	.
COc1ccc(-c2ccc3c(c2)[C@H]2[C@H](CCN2C(=O)C2CCCCC2)[C@H](CO)N3C)cc1	-2.4	8.4	-2.9	.	0.7
CCC(=O)Nc1ccc2c(c1)C(=O)N(C)[C@H]1CC[C@@H](CC(=O)NCC3CC3)O[C@@H]1CO2	-2.8	-2.5	78.1*	.	3.4
Cc1csc2ncc(C(=O)N3c4ccccc4CC3C)c(=O)n12 (stereo unspecified)	3.1	-4.1	3.7	.	16.4*
O=C1CCC(=O)N1c1nc2nc(-c3ccccc3)cc(-c3ccccc3)n2n1	.	1.1	.	33.3*	.
COc1ccc(CN(C2CCCC2)S(=O)(=O)c2ccc(-n3cnnn3)cc2)cc1OC	.	31.1*	.	3.5	.
CCOc1ccc(NCC2CCOC(C)(C)C2)cc1 (stereo unspecified)	.	.	.	-6.1	.
O=C(C[C@@H]1C[C@H]2c3cc(NS(=O)(=O)c4ccc(F)cc4)ccc3O[C@H]2[C@H](CO)O1)NCc1ccccc1	1.4	-14.6	-6.0	.	-3.4
C[C@H]1CCCCO[C@H](CN(C)Cc2ccc(C(F)(F)F)cc2)[C@@H](C)CN([C@@H](C)CO)C(=O)c2cc(NS(=O)(=O)c3ccc(Cl)cc3)ccc2O1	-2.5	-24.3	-6.0	.	19.1*
CCN(CC)C(=O)[C@H]1C[C@H](CC(=O)NC(C)(C)C)C(=O)N2CCc3c([nH]c4cc(CCC(=O)N(C)C)ccc34)[C@]12C	0.9	7.3	4.9	0.6	30.9*
O=C(Nc1ccccn1)C1(c2ccccc2)CCCC1	-0.4	.	-4.1	-0.5	-0.3
Cc1noc(NS(=O)(=O)c2ccc(NC(=O)c3cnc4scc(C)n4c3=O)cc2)c1C	-9.3	-2.0	2.5	.	15.5*
COc1ccc(NC(=O)N(C)C[C@H]2Oc3ccc(NS(=O)(=O)c4ccc(OC)cc4)cc3CC(=O)N([C@@H](C)CO)C[C@H]2C)cc1	0.4	.	4.6	.	-2.3
COc1cccc(S(=O)(=O)N(C)C[C@H]2Oc3cc(C4=CCCCC4)ccc3S(=O)(=O)N([C@H](C)CO)C[C@@H]2C)c1	1.8	.	-2.8	.	13.2
CC1Cc2ccccc2N1C(=O)NC1CC(=O)N(c2ccc3c(c2)OCCO3)C1 (stereo unspecified)	-9.6	-1.8	-0.2	6.7	-0.5
CCCNC(=O)N1C[C@H](O)COC[C@H]2O[C@H](CC(=O)N3CCC(Cc4ccccc4)CC3)CC[C@@H]21	11.0	-3.1	-0.7	.	11.4
CN(Cc1ccccc1)C(=O)c1nc2ccccn2c1CN1CCC(N2CCOCC2)CC1	7.7	7.9	-6.3	-2.2	15.0*
Cc1cc(C)cc(N(C(=O)Cc2cccs2)C(C(=O)NC2CCCCC2)c2ccccn2)c1 (stereo unspecified)	.	3.5	.	-7.0	.
Cc1ccc(CNC(=O)COC(=O)c2c(C)noc2C)cc1	.	0.7	.	13.7	.
CCC[C@@H]1CCCO[C@@](C(=O)NCc2ccccn2)(C(F)(F)F)C1	-1.2	-2.8	-3.6	2.6	4.4
C[C@H](CO)N1C[C@H](C)[C@H](CN(C)C)OCCCC[C@H](C)Oc2ccc(NC(=O)CCC(F)(F)F)cc2C1=O	-2.5	.	3.0	.	-2.8
CC(=O)N1[C@H](C(=O)NCc2ccccc2Cl)[C@@H](CO)[C@@H]2Cn3c(ccc(-c4cccnc4)c3=O)[C@@H]21	-1.8	.	0.6	.	-24.9
O=C(COc1ccccc1)Nc1cccc2c1CCCC2	.	.	.	-17.8	.
O=C(CSc1nc2ccccc2s1)N/N=C/c1ccc(C(=O)O)cc1	-0.7	34.6*	5.8	-11.8	-4.0
